Results as given in ChEMBL document CHEMBL1275586, “Phenotypic susceptibility to bevirimat in isolates from HIV-1-infected patients without prior exposure to bevirimat” (Antimicrob Agents Chemother, 2010).
pEC50: −log10 of the molar value.

Tests used:
[1] = tested on: Human immunodeficiency virus 1; experiment: Antiviral activity against Human immunodeficiency virus 1 isolate 29 harboring Gag-capsid I138M, A146P, R286K and A326S mutant gene and protease L10F, I13V, V32I, M36L, S37N, M46I, I47V, I62V, L63P, A71I, I72V and V82A mutant gene infected in human MT-2 cells by XTT-assay relative to wild-type; format: functional, MT2
Procedure, shortened: (§1)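 Patient Gag-protease (SfoI-XmaI) fragments were ligated into the pXXLAI backbone, with colonies pooled to keep quasispecies. Virus came from 293T transfection, harvested at 2 days. MT-2 infection at 37°C used an input giving XTT signal-to-noise of 2.5–4.0 (≈MOI 0.001). Cells at ≈17,000/well with drug dilutions, 5 days, 37°C; XTT 1 h, A450–650. EC50 from % cell death; fold change vs wild-type LAI.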

[2] = tested on: Human immunodeficiency virus 1; experiment: Antiviral activity against Human immunodeficiency virus 1 LAI infected in human MT-2 cells by XTT-assay; format: functional, organism-based; conditions: MT2
Procedure, shortened: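 Recombinant virus produced by transfecting 7 μg viral plasmid (pXXLAI backbone; patient-derived SfoI-XmaI fragment for isolates) into 293T cells. Supernatant harvested 2 days later. 2.4 million MT-2 cells infected at 37°C with virus giving XTT signal-to-noise 2.5–4.0, then plated ≈17,000 cells/well with drug dilutions. After 5 days at 37°C, 5% CO2, 1.67 mg/ml XTT added for 1 h. A450–A650 read; EC50 from cell-death curves.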

[3] = tested on: Human immunodeficiency virus 1; experiment: Antiviral activity against Human immunodeficiency virus 1 LAI Gag-[…] V362I mutant infected in human MT-2 cells by XTT-assay relative to wild-type; format: functional, MT2
Procedure, shortened: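 Site-directed mutants were made by two-round overlap PCR into the pXXLAI (HIV-1 LAI) backbone from an individual clone, then transfected into 293T cells, with supernatant harvested at 2 days. MT-2 cells were infected at an input giving an XTT signal-to-noise of 2.5–4.0, plated at ≈17,000 cells/well with drug dilutions, and read by XTT after 5 days. EC50 from % cell death; fold change vs wild-type LAI.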

[4] = tested on: Human immunodeficiency virus 1; experiment: Antiviral activity against antiretroviral-pretreated PI-resistant Human immunodeficiency virus 1 isolate 2 harboring Gag-SP-1 S373A, A374G and T375A mutant gene infected in human MT-2 cells by XTT assay relative to wild-type
[5] = tested on: Human immunodeficiency virus 1; experiment: Antiviral activity against Human immunodeficiency virus 1 isolate 33 harboring Gag-SP1 S368G, V370M and S373T mutant gene infected in human MT-2 cells by XTT assay relative to wild-type; format: functional, MT2; procedure, shortened: as §1
[6] = tested on: Human immunodeficiency virus 1; experiment: Antiviral activity against antiretroviral-pretreated PI-resistant Human immunodeficiency virus 1 isolate 4 harboring Gag-capsid G357S mutant gene and Gag-Sp-1 N372A, A374T and T375N mutant gene infected in human MT-2 cells by XTT assay relative to wild-type
[7] = tested on: Human immunodeficiency virus 1; experiment: Antiviral activity against antiretroviral-pretreated PI-resistant Human immunodeficiency virus 1 isolate 6 harboring Gag-SP-1 V370A,S373A and A374T mutant gene infected in human MT-2 cells by XTT assay relative to wild-type; format: functional, MT2
Procedure, shortened: (§2)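 Patient-derived Gag fragments were pooled as bacterial colonies to keep quasispecies diversity and ligated into the pXXLAI (HIV-1 LAI) backbone. Virus was made by transfecting 293T cells and harvesting supernatant 2 days later. MT-2 cells were infected at 37°C with an inoculum titrated to give an XTT signal-to-noise of 2.5–4.0. Cells were plated into drug dilutions, incubated 5 days at 37°C, and read by XTT absorbance (450−650 nm). EC50 was taken from percent cell death and expressed as fold change versus wild-type LAI.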

[8] = tested on: Human immunodeficiency virus 1; experiment: Antiviral activity against antiretroviral-pretreated PI-resistant Human immunodeficiency virus 1 isolate 25 harboring Gag-capsid G357S mutant gene and Gag-SP-1 […] mutant gene infected in human MT-2 cells by XTT assay relative to wild-type; format: functional, MT2; procedure, shortened: as §2
[9] = tested on: Human immunodeficiency virus 1; experiment: Antiviral activity against antiretroviral-pretreated Human immunodeficiency virus 1 isolate 8 infected in human MT-2 cells by XTT assay relative to wild-type; format: functional, MT2; procedure, shortened: as §2
[10] = tested on: Human immunodeficiency virus 1; experiment: Antiviral activity against antiretroviral-pretreated Human immunodeficiency virus 1 isolate 22 infected in human MT-2 cells by XTT assay relative to wild-type; format: functional, MT2; procedure, shortened: as §2
[11] = tested on: Human immunodeficiency virus 1; experiment: Antiviral activity against Human immunodeficiency virus 1 isolate 6 harboring Gag-SP-1 S373 and A374 mutant infected in human MT-2 cells by XTT-assay relative to wild-type; format: functional, MT2; procedure, shortened: as §1
[12] = tested on: Human immunodeficiency virus 1; experiment: Antiviral activity against Human immunodeficiency virus 1 isolate 36 harboring Gag-SP1 […], A374N and T375A mutant gene infected in human MT-2 cells by XTT assay relative to wild-type; format: functional, MT2; procedure, shortened: as §1
[13] = tested on: Human immunodeficiency virus 1; experiment: Antiviral activity against antiretroviral-pretreated PI-resistant Human immunodeficiency virus 1 isolate 20 harboring Gag-capsid G357S mutant gene and Gag-SP1 Q369H and I376V mutant gene infected in human MT-2 cells by XTT assay relative to wild-type; format: functional, MT2; procedure, shortened: as §2
[14] = tested on: Human immunodeficiency virus 1; experiment: Antiviral activity against Human immunodeficiency virus 1 isolate 38 harboring Gag-SP1 V370A, N372S/G, S373P/T/Q/K, A374A/G/T/S, T375A and I376M mutant gene infected in human MT-2 cells by XTT assay relative to wild-type; format: functional, MT2; procedure, shortened: as §1
[15] = tested on: Human immunodeficiency virus 1; experiment: Antiviral activity against Human immunodeficiency virus 1 isolate 7 harboring Gap-SP-1 V362I mutant infected in human MT-2 cells by XTT-assay relative to wild-type; format: functional, MT2; procedure, shortened: as §1
[16] = tested on: Human immunodeficiency virus 1; experiment: Antiviral activity against antiretroviral-pretreated PI-resistant Human immunodeficiency virus 1 isolate 28 infected in human MT-2 cells by XTT assay relative to wild-type; format: functional, MT2; procedure, shortened: as §2
[17] = tested on: Human immunodeficiency virus 1; experiment: Antiviral activity against antiretroviral-pretreated PI-resistant Human immunodeficiency virus 1 isolate 27 harboring infected in human MT-2 cells by XTT assay relative to wild-type
[18] = tested on: Human immunodeficiency virus 1; experiment: Antiviral activity against antiretroviral-pretreated PI-resistant Human immunodeficiency virus 1 isolate 7 infected in human MT-2 cells by XTT assay relative to wild-type; format: functional, MT2; procedure, shortened: as §2
[19] = tested on: Human immunodeficiency virus 1; experiment: Antiviral activity against Human immunodeficiency virus 1 isolate 35 harboring Gag-capsid G357S mutant gene and Gag-SP1 V370A, T371Q, N372S, T375N and I376M mutant gene infected in human MT-2 cells by XTT assay relative to wild-type; format: functional, MT2; procedure, shortened: as §1
[20] = tested on: Human immunodeficiency virus 1; experiment: Antiviral activity against antiretroviral-pretreated PI-resistant Human immunodeficiency virus 1 isolate 23 harboring Gag-capsid G357S and V362I mutant gene, Gag-SP-1 V370A and T375A mutant gene and deletion at T371 in Gag-SP-1 infected in human MT-2 cells by XTT assay relative to wild-type; format: functional, MT2; procedure, shortened: as §2
[21] = tested on: Human immunodeficiency virus 1; experiment: Antiviral activity against Human immunodeficiency virus 1 isolate 39 harboring Gag-capsid G357S and V362I mutant gene and Gag-SP-1 T375A mutant gene infected in human MT-2 cells by XTT assay relative to wild-type; format: functional, MT2; procedure, shortened: as §1
[22] = tested on: Human immunodeficiency virus 1; experiment: Antiviral activity against antiretroviral-pretreated PI-resistant Human immunodeficiency virus 1 isolate 3 harboring Gag-capsid G357S mutant gene, Gag-Sp-1 V370A and N372H mutant gene and deletion at T371 in Gag-SP-1 infected in human MT-2 cells by XTT assay relative to wild-type; format: functional, MT2; procedure, shortened: as §2

## C=C(C)[C@@H]1CC[C@]2(C(=O)O)CC[C@]3(C)[C@H](CC[C@@H]4[C@@]5(C)CC[C@H](OC(=O)CC(C)(C)C(=O)O)C(C)(C)[C@@H]5CC[C@]43C)[C@@H]12 [BEVIRIMAT]
[1]
  fold change (FC): >100
[2]
  pEC50: 7.47
[3]
  fold change (FC): >100
[4]
  fold change (FC): >100
[5]
  fold change (FC): >100
[6]
  fold change (FC): >100
[7]
  fold change (FC): >100
[8]
  fold change (FC): 11
[9]
  fold change (FC): 1.2
[10]
  fold change (FC): 0.7
[11]
  fold change (FC): >100
[12]
  fold change (FC): 1.8
[13]
  fold change (FC): 2.1
[14]
  fold change (FC): >100
[15]
  fold change (FC): >100
[16]
  fold change (FC): 1.3
[17]
  fold change (FC): 36
[18]
  fold change (FC): 1
[19]
  fold change (FC): >100
[20]
  fold change (FC): >100
[21]
  fold change (FC): >100
[22]
  fold change (FC): >100
